The values below come from ChEMBL document CHEMBL1124735, “Dehydrogenase binding by tiazofurin anabolites” (J Med Chem, 1990).

For data set [1], the system named is NC(=O)c1ccc[n+]([C@@H]2O[C@H](COP(=O)([O-])OP(=O)(O)OC[C@H]3O[C@@H](n4cnc5c(N)ncnc54)[C@H](O)[C@@H]3O)[C@@H](O)[C@H]2O)c1. As to the kind of experiment: In vitro inhibitory activity against horse liver Alcohol dehydrogenase. As to conditions: Equus caballus.
For data set [2] the test system is unchanged. The data set is described as follows: In vitro inhibitory activity against bovine liver glutamate dehydrogenase (GDH).
The test system is the same in data set [3]. As to the kind of experiment: In vitro inhibitory activity against pig heart lactate dehydrogenase (LDH). As to conditions: Sus scrofa. The method in brief: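 Pig heart enzymes (cytoplasmic MDH or LDH, from ammonium sulfate suspension) assayed in 0.05 M Tris HCl pH 9.0, with NAD as substrate; rates from NADH appearance by A340 (ε 6.22 mM⁻¹cm⁻¹) or fluorescence calibrated against NADH standards. Run at least in duplicate; kinetic constants from Lineweaver-Burk plots by linear regression.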

Chain of Alcohol dehydrogenase (Equus caballus) (P00328 whole entry, looked up): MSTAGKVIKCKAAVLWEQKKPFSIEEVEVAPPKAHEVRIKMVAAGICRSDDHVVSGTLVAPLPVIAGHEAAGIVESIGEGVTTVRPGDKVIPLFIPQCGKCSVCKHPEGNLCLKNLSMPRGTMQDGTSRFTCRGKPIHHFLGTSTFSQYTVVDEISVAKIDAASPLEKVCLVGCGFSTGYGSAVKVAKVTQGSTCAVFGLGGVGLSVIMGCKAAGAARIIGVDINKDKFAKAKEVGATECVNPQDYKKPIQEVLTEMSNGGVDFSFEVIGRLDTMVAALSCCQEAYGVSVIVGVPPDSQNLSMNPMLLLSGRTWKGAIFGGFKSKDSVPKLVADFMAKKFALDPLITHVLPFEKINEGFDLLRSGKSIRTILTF
Chain of Alcohol dehydrogenase (Equus caballus) (P00327 whole entry, looked up): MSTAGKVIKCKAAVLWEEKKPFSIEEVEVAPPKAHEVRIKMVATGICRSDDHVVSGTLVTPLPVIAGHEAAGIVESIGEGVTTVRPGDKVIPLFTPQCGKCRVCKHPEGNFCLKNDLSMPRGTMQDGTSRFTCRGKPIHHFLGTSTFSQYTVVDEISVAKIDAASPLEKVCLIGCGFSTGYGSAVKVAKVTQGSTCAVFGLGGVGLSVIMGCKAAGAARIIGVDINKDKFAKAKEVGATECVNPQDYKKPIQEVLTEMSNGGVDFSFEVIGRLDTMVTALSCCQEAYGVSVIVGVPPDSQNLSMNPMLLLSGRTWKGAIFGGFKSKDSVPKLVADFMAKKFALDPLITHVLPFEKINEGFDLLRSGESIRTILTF
Chain of Glutamate dehydrogenase 1, mitochondrial (Bos taurus), P00366 (P00366 whole entry): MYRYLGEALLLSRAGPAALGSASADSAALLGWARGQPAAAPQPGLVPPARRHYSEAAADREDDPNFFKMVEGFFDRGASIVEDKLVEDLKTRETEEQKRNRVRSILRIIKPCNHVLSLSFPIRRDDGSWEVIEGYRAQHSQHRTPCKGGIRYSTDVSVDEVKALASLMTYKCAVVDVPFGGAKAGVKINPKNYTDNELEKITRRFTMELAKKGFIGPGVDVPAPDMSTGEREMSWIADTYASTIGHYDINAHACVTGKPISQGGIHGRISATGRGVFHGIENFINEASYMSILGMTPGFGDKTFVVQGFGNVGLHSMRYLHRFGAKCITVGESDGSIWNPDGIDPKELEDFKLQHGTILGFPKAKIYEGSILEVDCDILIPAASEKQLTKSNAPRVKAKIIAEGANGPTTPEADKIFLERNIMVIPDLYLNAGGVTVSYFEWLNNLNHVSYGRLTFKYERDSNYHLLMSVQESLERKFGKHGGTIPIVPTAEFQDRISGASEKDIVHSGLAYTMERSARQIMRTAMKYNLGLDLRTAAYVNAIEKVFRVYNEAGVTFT
Chain of L-lactate dehydrogenase B chain (Sus scrofa), P00336 (P00336 whole entry): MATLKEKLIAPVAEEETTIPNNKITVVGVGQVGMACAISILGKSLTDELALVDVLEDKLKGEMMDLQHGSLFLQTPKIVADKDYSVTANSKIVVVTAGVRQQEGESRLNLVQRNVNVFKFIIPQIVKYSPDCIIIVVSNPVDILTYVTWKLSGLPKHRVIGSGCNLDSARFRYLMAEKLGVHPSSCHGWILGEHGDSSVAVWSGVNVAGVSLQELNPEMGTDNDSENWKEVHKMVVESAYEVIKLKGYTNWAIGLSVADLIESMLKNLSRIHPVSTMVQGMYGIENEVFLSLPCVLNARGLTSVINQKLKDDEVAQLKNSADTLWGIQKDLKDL

For “Alcohol dehydrogenase (Equus caballus) (from UniProt P00327+P00328)”, the Km – broadly, the substrate concentration at which the rate is half of its maximum – in data set [1] was 22.3 µM.

On to “Glutamate dehydrogenase 1, mitochondrial (Bos taurus), P00366”, for which, in data set [2], the Km is 20 µM.

Consider “L-lactate dehydrogenase B chain (Sus scrofa), P00336”, for which, in data set [3], the Km was found to be 84.4 µM.
